Values belong to the compound of their own block, whether it stands above or below them. Active and inactive are the calls of the source. The rule behind the calls is not given here.
Experiments:
Streptococcus mutans [1] = test: Photodynamic inactivation of Streptococcus mutans ATCC 25175 assessed as reduction of log10 CFU at 10 uM incubated prior to irradiation with 150 j/cm'2 for 120 secs measured after 48 hrs by agar plating method (reference value: <1 no unit); format: functional
Actinomyces naeslundii [2] = test: Photodynamic inactivation of Actinomyces naeslundii T14V assessed as reduction of log10 CFU at 10 uM incubated prior to irradiation with 25 j/cm'2 for 20 secs measured after 48 hrs by agar plating method (reference value: <1 no unit); format: functional
Method in brief: (§1)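 A. naeslundii T14V grown overnight at 37 °C, shaken, aerobically in BHI broth. Harvested at stationary phase, resuspended in PBS to 10^7–10^8 bacteria/mL (OD600). Mixed 1:1 with PS (final 0–250 µM) or water, 10 s incubation, then blue photopolymerizer light (1260 ± 50 mW/cm2) or dark. Tenfold dilutions plated on blood agar, aerobic 37 °C 48 h, CFU counted; medians of three independent experiments in triplicate.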

Streptococcus mutans [3] = test: Photodynamic inactivation of Streptococcus mutans ATCC 25175 assessed as reduction of log10 CFU at 1 uM incubated prior to irradiation with 150 j/cm'2 for 120 secs measured after 48 hrs by agar plating method (reference value: <1 no unit); format: functional
[4] = tested on: Aggregatibacter actinomycetemcomitans; test: Photodynamic inactivation of Aggregatibacter actinomycetemcomitans ATCC 43718 assessed as reduction of log10 CFU at 1 uM incubated prior to irradiation with 50 j/cm'2 for 40 secs measured after 48 hrs by agar plating method (reference value: <1 no unit); format: functional, Y4
Method in brief: (§2)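 A. actinomycetemcomitans ATCC 43718 cultured overnight in BHI broth under anaerobic conditions, 37 °C with shaking. Stationary-phase cells were spun down, taken up in PBS to 10^7–10^8/mL, and combined 1:1 with PS (final 0–250 µM) or water. After 10 s they were irradiated at 1260 ± 50 mW/cm2 or kept dark. Serial dilutions went onto BHI agar, incubated anaerobically at 37 °C for 48 h, and CFU were scored. Results are medians from 3 experiments × triplicate versus untreated controls.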

Actinomyces naeslundii [5] = test: Photodynamic inactivation of Actinomyces naeslundii T14V assessed as reduction of log10 CFU at 100 uM incubated prior to irradiation with 150 j/cm'2 for 120 secs measured after 48 hrs by agar plating method (reference value: <1 no unit); format: functional; method in brief: as §1
[6] = tested on: Aggregatibacter actinomycetemcomitans; test: Photodynamic inactivation of Aggregatibacter actinomycetemcomitans ATCC 43718 assessed as reduction of log10 CFU at 5 uM incubated prior to irradiation with 50 j/cm'2 for 40 secs measured after 48 hrs by agar plating method (reference value: <1 no unit); format: functional, Y4; method in brief: as §2
Actinomyces naeslundii [7] = test: Photodynamic inactivation of Actinomyces naeslundii T14V assessed as reduction of log10 CFU at 5 uM incubated prior to irradiation with 25 j/cm'2 for 20 secs measured after 48 hrs by agar plating method (reference value: <1 no unit); format: functional; method in brief: as §1
[8] = tested on: Aggregatibacter actinomycetemcomitans; test: Photodynamic inactivation of Aggregatibacter actinomycetemcomitans ATCC 43718 assessed as reduction of log10 CFU at 10 uM incubated prior to irradiation with 25 j/cm'2 for 20 secs measured after 48 hrs by agar plating method relative to control; format: functional, Y4; method in brief: as §2
Streptococcus mutans [9] = test: Photodynamic inactivation of Streptococcus mutans ATCC 25175 assessed as reduction of log10 CFU at 10 uM incubated prior to irradiation with 25 j/cm'2 for 20 secs measured after 48 hrs by agar plating method (reference value: <1 no unit); format: functional
Actinomyces naeslundii [10] = test: Photodynamic inactivation of Actinomyces naeslundii T14V assessed as reduction of log10 CFU at 100 uM incubated prior to irradiation with 25 j/cm'2 for 20 secs measured after 48 hrs by agar plating method (reference value: <1 no unit); format: functional; method in brief: as §1
[11] = tested on: Aggregatibacter actinomycetemcomitans; test: Photodynamic inactivation of Aggregatibacter actinomycetemcomitans ATCC 43718 assessed as reduction of log10 CFU at 1 uM incubated prior to irradiation with 150 j/cm'2 for 120 secs measured after 48 hrs by agar plating method relative to control; format: functional, Y4; method in brief: as §2
[12] = tested on: Aggregatibacter actinomycetemcomitans; test: Photodynamic inactivation of Aggregatibacter actinomycetemcomitans ATCC 43718 assessed as reduction of log10 CFU at 10 uM incubated prior to irradiation with 50 j/cm'2 for 40 secs measured after 48 hrs by agar plating method (reference value: <1 no unit); format: functional, Y4; method in brief: as §2
Actinomyces naeslundii [13] = test: Photodynamic inactivation of Actinomyces naeslundii T14V assessed as reduction of log10 CFU at 1 uM incubated prior to irradiation with 50 j/cm'2 for 40 secs measured after 48 hrs by agar plating method (reference value: <1 no unit); format: functional; method in brief: as §1
Streptococcus mutans [14] = test: Photodynamic inactivation of Streptococcus mutans ATCC 25175 assessed as reduction of log10 CFU at 5 uM incubated prior to irradiation with 50 j/cm'2 for 40 secs measured after 48 hrs by agar plating method (reference value: <1 no unit); format: functional
Actinomyces naeslundii [15] = test: Photodynamic inactivation of Actinomyces naeslundii T14V assessed as reduction of log10 CFU at 10 uM incubated prior to irradiation with 50 j/cm'2 for 40 secs measured after 48 hrs by agar plating method (reference value: <1 no unit); format: functional; method in brief: as §1
Streptococcus mutans [16] = test: Photodynamic inactivation of Streptococcus mutans ATCC 25175 assessed as reduction of log10 CFU at 1 uM incubated prior to irradiation with 25 j/cm'2 for 20 secs measured after 48 hrs by agar plating method (reference value: <1 no unit); format: functional
Enterococcus faecalis = test: Photodynamic inactivation of Enterococcus faecalis ATCC 29212 assessed as reduction of log10 CFU at 1 to 250 uM preincubated for 10 secs followed by irradiation with 25 j/cm'2 for 20 secs measured after 24 hrs by agar plating method; format: functional, organism-based
Method in brief: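 E. faecalis ATCC 29212, aerobic overnight BHI culture at 37 °C, was harvested at stationary phase and suspended in PBS at 10^7–10^8 bacteria/mL. It was mixed 1:1 with PS to 0–250 µM final, held 10 s, then illuminated (1260 ± 50 mW/cm2) or kept dark. Dilutions were plated on Mueller-Hinton agar, aerobic 37 °C 24 h, CFU counted. Medians of three independent triplicate experiments, referred to untreated controls.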

[17] = tested on: Aggregatibacter actinomycetemcomitans; test: Photodynamic inactivation of Aggregatibacter actinomycetemcomitans ATCC 43718 assessed as reduction of log10 CFU at 1 to 250 uM incubated prior to irradiation with 25 j/cm'2 for 20 secs measured after 48 hrs by agar plating method; format: functional; details: Y4; method in brief: as §2
Actinomyces naeslundii [18] = test: Photodynamic inactivation of Actinomyces naeslundii T14V assessed as reduction of log10 CFU at 1 to 250 uM preincubated for 10 secs followed by irradiation with 150 j/cm'2 for 120 secs measured after 48 hrs by agar plating method; format: functional, organism-based; method in brief: as §1
Streptococcus mutans [19] = test: Photodynamic inactivation of Streptococcus mutans ATCC 25175 assessed as reduction of log10 CFU at 1 to 250 uM preincubated for 10 secs followed by irradiation with 50 j/cm'2 for 40 secs measured after 48 hrs by agar plating method; format: functional
[20] = Stability of the compound in basic medium at 60 uM at pH > 9 after 5 to 30 mins by UV-vis spectra analysis; format: physicochemical
Method in brief: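 UV-Vis absorption spectra recorded in buffer solutions at different pH values after 5 and 30 min incubation.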

Compound: C[N+](C)(CCO)CC1=Cc2cccc3cccc(c23)C1=O.[Cl-]
- log10cfu (Streptococcus mutans [1]): >6
- log10cfu (Actinomyces naeslundii [2]): <3
- log10cfu (Streptococcus mutans [3]): <1
- log10cfu [4]: <3
- log10cfu (Actinomyces naeslundii [5]): > 5
- log10cfu [6]: <3
- log10cfu (Actinomyces naeslundii [7]): <1
- log10cfu [8]: <3
- log10cfu (Streptococcus mutans [9]): <1
- log10cfu (Actinomyces naeslundii [10]): > 5
- log10cfu [11]: >6
- log10cfu [12]: <3
- log10cfu (Actinomyces naeslundii [13]): <1
- log10cfu (Streptococcus mutans [14]): <1
- log10cfu (Actinomyces naeslundii [15]): <5
- log10cfu (Streptococcus mutans [16]): <1

- Stability [20]: Unstable
Compound: C[N+](C)(C)CC1=Cc2cccc3cccc(c23)C1=O.[Cl-]
- Activity (Enterococcus faecalis): Active
- Activity [17]: Active
- Activity (Actinomyces naeslundii [18]): Active
- Activity (Streptococcus mutans [19]): Active

- Stability [20]: Unstable
Compound: O=C1C(C[n+]2ccccc2)=Cc2cccc3cccc1c23.[Cl-]
- log10cfu (Streptococcus mutans [1]): >6
- log10cfu (Actinomyces naeslundii [2]): > 5
- log10cfu (Streptococcus mutans [3]): <3
- Activity (Enterococcus faecalis): Active
- Activity [17]: Active
- log10cfu [4]: <3
- log10cfu (Actinomyces naeslundii [5]): > 5
- log10cfu [6]: >6
- log10cfu (Actinomyces naeslundii [7]): <3
- Activity (Actinomyces naeslundii [18]): Active
- log10cfu [8]: >6
- Activity (Streptococcus mutans [19]): Active
- log10cfu (Streptococcus mutans [9]): <3
- log10cfu (Actinomyces naeslundii [10]): > 5
- log10cfu [11]: >6
- log10cfu [12]: >6
- log10cfu (Actinomyces naeslundii [13]): <1
- log10cfu (Streptococcus mutans [14]): <3
- log10cfu (Actinomyces naeslundii [15]): > 5
- log10cfu (Streptococcus mutans [16]): <1

— ChEMBL document CHEMBL3297702, “Improving photodynamic inactivation of bacteria in dentistry: highly effective and fast killing of oral key pathogens with novel tooth-colored type-II photosensitizers” (J Med Chem, 2014)
